Assays:
[1] = tested on: UACC-903; experiment: Cytotoxicity against human UACC-903 cells after 24 hrs by MTS assay; format: functional, cell-based; conditions: UACC-903, 24 h
Outline: (§1)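 Cells in DMEM with 10% FBS at 37 °C and 5% CO2 were plated at 5×10^3 per well and grown 24 h. They were then exposed 24 or 72 h to 0.5, 1, 5, 10, 25 and 50 µM, with final DMSO 0.5% and DMSO controls. MTS/PMS was added for 4 h at 37 °C. A492 was read with the medium blank subtracted and expressed as % of control. IC50 was taken from three independent experiments (mean ± S.E.).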

[2] = Cytotoxicity against human SK-MEL-37 cells after 72 hrs by MTS assay; format: functional, cell-based; outline: as §1
[3] = tested on: UACC-903; experiment: Induction of apoptosis in human UACC-903 cells assessed as early apoptotic cells at 1 uM after 24 hrs using annexin-V-PE/7-AAD double staining by flow cytometry; format: functional
Outline: (§2)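 UACC 903 cells were exposed 24 h at 37 °C to 1, 5 or 25 µM, with DMSO as control. Cells were harvested, washed twice in cold PBS and resuspended at 1×10^6 cells/mL in binding buffer. They were stained with 7-AAD plus PE Annexin V for 20 min at room temperature in the dark and run by flow cytometry within 1 h. Gating: double-negative live, 7-AAD+ dead, Annexin V+/7-AAD− early apoptotic. Three separate experiments.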

[4] = tested on: UACC-903; experiment: Induction of apoptosis in human UACC-903 cells assessed as early apoptotic cells at 25 uM after 24 hrs using annexin-V-PE/7-AAD double staining by flow cytometry; format: functional; outline: as §2
[5] = tested on: UACC-903; experiment: Induction of apoptosis in human UACC-903 cells assessed as non-viable cells at 1 uM after 24 hrs using annexin-V-PE/7-AAD double staining by flow cytometry; format: functional; outline: as §2
[6] = tested on: Mus musculus; experiment: Systemic toxicity in athymic Harlan Sprague-Dawley nude mouse xenografted with human UACC-903 cells assessed as reduction in body weight at 8.5 to 10 mg/kg, ip administered thrice a week for 24 days; format: organism-based; design: dose 8.5-10 mg/kg, route intraperitoneal; conditions: in vivo, 576 h
Outline: (§3)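 Female athymic nude mice, 4–6 weeks old, received 5×10^6 UACC 903 cells s.c. in DMEM/10% FBS above both rib cages. After six days they were randomized at 5 mice/group, 2 tumors/mouse. Dosing was i.p. Mon/Wed/Fri, with one arm dosed daily; controls got DMSO vehicle. Tumor dimensions (calipers, mm³) and body weight were recorded three times weekly.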

[7] = tested on: 1205Lu; experiment: Cytotoxicity against human 1205 Lu cells assessed as decrease in cell viability after 24 hrs by MTS assay; format: functional, cell-based; outline: as §1
[8] = tested on: Mus musculus; experiment: Systemic toxicity in Swiss Webster mouse assessed as mortality at 10 mg/kg, ip administered every day for 28 days; format: organism-based; design: dose 10 mg/kg, route intraperitoneal; conditions: in vivo, 672 h
Outline: (§4)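 Swiss Webster mice, n = 4 per group, dosed i.p. once daily for 28 days at 5, 7.5, 10 or 15 mg/kg body weight. Body weight recorded twice per week; deaths noted over the dosing period.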

[9] = tested on: A375-S2; experiment: Cytotoxicity against human A375-S2 cells assessed as decrease in cell viability after 72 hrs by MTS assay; format: functional, cell-based; outline: as §1
[10] = tested on: SK-MEL-37 (Homo sapiens); experiment: Cytotoxicity against human SK-MEL-37 cells assessed as decrease in cell viability after 72 hrs by MTS assay
[11] = Cytotoxicity against human A375-S2 cells after 24 hrs by MTS assay; format: functional, cell-based; conditions: A375-S2, 24 h; outline: as §1
[12] = tested on: UACC-903; experiment: Induction of apoptosis in human UACC-903 cells assessed as non-viable cells at 25 uM after 24 hrs using annexin-V-PE/7-AAD double staining by flow cytometry; format: functional; outline: as §2
[13] = tested on: UACC-903; experiment: Antitumor activity against human UACC-903 cells xenografted in athymic Harlan Sprague-Dawley nude mouse assessed as reduction in tumor growth at 8.5 to 10 mg/kg, ip administered thrice per week for 24 days measured after 21 days; format: functional; conditions: dose mg/kg 8.5-10; route intraperitoneal; outline: as §3
[14] = tested on: A375-S2; experiment: Cytotoxicity against human A375-S2 cells assessed as decrease in cell viability after 24 hrs by MTS assay; format: functional, cell-based; outline: as §1
[15] = tested on: Mus musculus; experiment: Systemic toxicity in Swiss Webster mouse assessed as mortality at 15 mg/kg, ip administered every day for 28 days; format: organism-based; design: dose 15 mg/kg, route intraperitoneal; conditions: in vivo, 672 h; outline: as §4
[16] = tested on: UACC-903; experiment: Induction of apoptosis in human UACC-903 cells assessed as viable cells at 25 uM after 24 hrs using annexin-V-PE/7-AAD double staining by flow cytometry; format: functional; conditions: UACC-903, 24 h, read-out: Activity; outline: as §2
[17] = tested on: UACC-903; experiment: Induction of apoptosis in human UACC-903 cells assessed as late apoptotic cells at 5 uM after 24 hrs using annexin-V-PE/7-AAD double staining by flow cytometry; format: functional; outline: as §2
[18] = Cytotoxicity against human 1205 Lu cells after 24 hrs by MTS assay; format: functional, cell-based; outline: as §1
[19] = tested on: UACC-903; experiment: Induction of apoptosis in human UACC-903 cells assessed as late apoptotic cells at 1 uM after 24 hrs using annexin-V-PE/7-AAD double staining by flow cytometry; format: functional; outline: as §2
[20] = tested on: UACC-903; experiment: Cytotoxicity against human UACC-903 cells assessed as decrease in cell viability after 24 hrs by MTS assay; format: functional, cell-based; outline: as §1
[21] = tested on: SK-MEL-37 (Homo sapiens); experiment: Cytotoxicity against human SK-MEL-37 cells assessed as decrease in cell viability after 24 hrs by MTS assay
[22] = tested on: UACC-903; experiment: Induction of apoptosis in human UACC-903 cells assessed as non-viable cells at 5 uM after 24 hrs using annexin-V-PE/7-AAD double staining by flow cytometry; format: functional; outline: as §2
[23] = tested on: UACC-903; experiment: Cytotoxicity against human UACC-903 cells assessed as decrease in cell viability after 72 hrs by MTS assay; format: functional, cell-based; outline: as §1
[24] = tested on: UACC-903; experiment: Cytotoxicity against human UACC-903 cells after 72 hrs by MTS assay; format: functional, cell-based; conditions: UACC-903, 72 h; outline: as §1
[25] = tested on: UACC-903; experiment: Induction of apoptosis in human UACC-903 cells assessed as viable cells at 1 uM after 24 hrs using annexin-V-PE/7-AAD double staining by flow cytometry; format: functional; conditions: UACC-903, 24 h, read-out: Activity; outline: as §2
[26] = Cytotoxicity against human SK-MEL-37 cells after 24 hrs by MTS assay; format: functional, cell-based; outline: as §1
[27] = Cytotoxicity against human A375-S2 cells after 72 hrs by MTS assay; format: functional, cell-based; conditions: A375-S2, 72 h; outline: as §1
[28] = tested on: UACC-903; experiment: Induction of apoptosis in human UACC-903 cells assessed as viable cells at 5 uM after 24 hrs using annexin-V-PE/7-AAD double staining by flow cytometry; format: functional; conditions: UACC-903, 24 h, read-out: Activity; outline: as §2
[29] = tested on: UACC-903; experiment: Induction of apoptosis in human UACC-903 cells assessed as late apoptotic cells at 25 uM after 24 hrs using annexin-V-PE/7-AAD double staining by flow cytometry; format: functional; outline: as §2
[30] = tested on: UACC-903; experiment: Induction of apoptosis in human UACC-903 cells assessed as early apoptotic cells at 5 uM after 24 hrs using annexin-V-PE/7-AAD double staining by flow cytometry; format: functional; outline: as §2
[31] = tested on: UACC-903; experiment: Induction of apoptosis in human UACC-903 cells assessed as increase in apoptotic cells after 24 hrs using annexin-V-PE/7-AAD double staining by flow cytometry; format: functional, cell-based; outline: as §2
[32] = tested on: Mus musculus; experiment: Systemic toxicity in Swiss Webster mouse assessed as weight loss at 10 mg/kg, ip administered every day for 28 days; format: organism-based; design: dose 10 mg/kg, route intraperitoneal; conditions: in vivo, 672 h; outline: as §4
[33] = tested on: 1205Lu; experiment: Cytotoxicity against human 1205 Lu cells assessed as decrease in cell viability after 72 hrs by MTS assay; format: functional, cell-based; outline: as §1
[34] = Cytotoxicity against human 1205 Lu cells after 72 hrs by MTS assay; format: functional, cell-based; outline: as §1
[35] = tested on: Mus musculus; experiment: Systemic toxicity in athymic Harlan Sprague-Dawley nude mouse xenografted with human UACC-903 cells assessed as reduction in body weight at 9.5 to 10.6 mg/kg, ip administered thrice a week for 24 days; format: organism-based; design: dose 9.5-10.6 mg/kg, route intraperitoneal; conditions: in vivo, 576 h; outline: as §3
[36] = tested on: UACC-903; experiment: Antitumor activity against human UACC-903 cells xenografted in athymic Harlan Sprague-Dawley nude mouse assessed as reduction in tumor growth at 9.5 to 10.6 mg/kg, ip administered thrice per week for 24 days measured after 21 days; format: functional; conditions: dose mg/kg 9.5-10.6; route intraperitoneal; outline: as §3

O=C1c2cccc3cccc(c23)C(=O)N1CCCCN=C=S
IC50 [1]: 10.7 µM | IC50 [2]: 2.12 µM | Activity [3]: 21.1% | Activity [4]: 51.7% | Activity [5]: 6.42% | Activity [6]: Non-toxic | Activity [7]: Dose-dependent effect | Activity [8]: Non-toxic | Activity [9]: Dose-dependent effect | Activity [10]: Dose-dependent effect | IC50 [11]: 6.89 µM | Activity [12]: 6.43% | growth inhibition (GI) [13]: 30% | Activity [14]: Dose-dependent effect | Activity [15]: Toxic | viability at 25 µM [16]: 22.5% | Activity [17]: 16% | IC50 [18]: 4.88 µM | Activity [19]: 9.79% | Activity [20]: Dose-dependent effect | Activity [21]: Dose-dependent effect | Activity [22]: 9.69% | Activity [23]: Dose-dependent effect | IC50 [24]: 5.17 µM | viability at 1 µM [25]: 62.7% | IC50 [26]: 3.89 µM | IC50 [27]: 3.47 µM | viability at 5 µM [28]: 39.4% | Activity [29]: 19.3% | Activity [30]: 34.9% | Activity [31]: Dose-dependent effect | Activity [32]: Non-toxic | Activity [33]: Dose-dependent effect | IC50 [34]: 3.03 µM

N=C(N)SCCN1C(=O)c2cccc3cccc(c23)C1=O
IC50 [1]: 9.87 µM | IC50 [2]: 2.15 µM | Activity [3]: 9.11% | Activity [4]: 47.6% | Activity [5]: 0.71% | Activity [7]: Dose-dependent effect | Activity [8]: Non-toxic | Activity [9]: Dose-dependent effect | Activity [10]: Dose-dependent effect | IC50 [11]: 6.7 µM | Activity [12]: 0.43% | Activity [35]: Non-toxic | Activity [14]: Dose-dependent effect | Activity [15]: Toxic | viability at 25 µM [16]: 42.4% | Activity [17]: 2.41% | IC50 [18]: 22.4 µM | Activity [19]: 1.04% | Activity [20]: Dose-dependent effect | Activity [21]: Dose-dependent effect | growth inhibition (GI) [36]: 20% | Activity [22]: 0.42% | Activity [23]: Dose-dependent effect | IC50 [24]: 6.85 µM | viability at 1 µM [25]: 89.1% | IC50 [26]: 3.7 µM | IC50 [27]: 3.78 µM | viability at 5 µM [28]: 79.7% | Activity [29]: 9.64% | Activity [30]: 17.5% | Activity [31]: Dose-dependent effect | Activity [32]: Non-toxic | Activity [33]: Dose-dependent effect | IC50 [34]: 18.7 µM

Source: ChEMBL document CHEMBL1806370, “Development of novel naphthalimide derivatives and their evaluation as potential melanoma therapeutics” (Eur J Med Chem, 2011)
